Results from ChEMBL document CHEMBL3808280, “GroEL/ES inhibitors as potential antibiotics” (Bioorg Med Chem Lett, 2016).
In brackets after ≈: the same amount, converted by molar mass. Activity calls are given as the source filed them. The calls are words filed in the database; no cut-off is given here.

Key:
E. coli GroEL/ES [1] = target: T1, E. coli GroEL/ES (Escherichia coli, UniProt P0A6F5); test: (§1) Inhibition of Escherichia coli GroEL/GroES using Escherichia coli GroEL expressed in Escherichia coli DH5alpha cells and Escherichia coli GroES expressed in Escherichia coli BL21(DE3) cells assessed as inhibition of denatured rhodanese refolding by measuring reduction in thiocyanate production incubated for 60 mins by micro plate reader analysis
T1 sequence (P0A6F5 whole entry, looked up): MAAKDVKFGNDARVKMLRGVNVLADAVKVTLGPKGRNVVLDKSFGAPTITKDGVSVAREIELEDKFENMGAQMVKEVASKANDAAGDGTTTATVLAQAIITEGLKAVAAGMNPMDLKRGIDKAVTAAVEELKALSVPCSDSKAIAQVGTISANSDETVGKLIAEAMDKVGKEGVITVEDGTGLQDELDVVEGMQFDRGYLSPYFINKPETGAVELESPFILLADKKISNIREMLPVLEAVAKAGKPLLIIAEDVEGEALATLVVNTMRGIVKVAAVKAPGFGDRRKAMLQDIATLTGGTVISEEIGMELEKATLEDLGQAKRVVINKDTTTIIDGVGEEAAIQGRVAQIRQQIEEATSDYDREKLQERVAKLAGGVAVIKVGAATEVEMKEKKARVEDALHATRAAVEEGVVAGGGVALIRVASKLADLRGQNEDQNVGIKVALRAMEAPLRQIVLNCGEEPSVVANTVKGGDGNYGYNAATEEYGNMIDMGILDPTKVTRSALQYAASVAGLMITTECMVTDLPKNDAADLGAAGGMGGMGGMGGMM
Summary of the method: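 Urea-denatured rhodanese bound to GroEL/GroES in folding buffer containing thiosulfate. After 60 min at 37°C, thiocyanate reaction (KCN, thiosulfate, phosphate) run, then formaldehyde quench and ferric nitrate added. Fe(SCN)3 read at 460 nm after 15 min RT, with protein-free baseline plates.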

E. coli GroEL/ES [2] = target: T1, E. coli GroEL/ES; test: Inhibition of Escherichia coli GroEL/GroES using Escherichia coli GroEL expressed in Escherichia coli DH5alpha cells and Escherichia coli GroES expressed in Escherichia coli BL21(DE3) cells assessed as reduction in native refolded rhodanese-mediated thiocyanate production by micro plate reader analysis
E. coli GroEL/ES [3] = target: T1, E. coli GroEL/ES; test: Inhibition of Escherichia coli GroEL/GroES using Escherichia coli GroEL expressed in Escherichia coli DH5alpha cells and Escherichia coli GroES expressed in Escherichia coli BL21(DE3) cells assessed as reduction in pig heart native refolded MDH-mediated NADH production by micro plate reader analysis
Summary of the method: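 Native MDH counter-screen. GroEL/ES-dMDH refolding run 60 min at 37°C, then EDTA-quenched without compound. IC50 averaged from at least triplicate.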

E. coli GroEL/ES [4] = target: T1, E. coli GroEL/ES; test: as §1, with “pig heart MDH” for “rhodanese”, “NADH” for “thiocyanate”
Summary of the method: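 Denatured MDH (guanidine-HCl/DTT, 30 min RT) bound to GroEL with GroES in Tris pH 7.4, KCl, MgCl2, DTT buffer. 60 min at 37°C, EDTA quench to 100 mM. Refolded MDH activity read with mesoxalate/NADH at 340 nm. Log-averaged IC50 from replicates.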

E. coli GroEL/ES [5] = target: T1, E. coli GroEL/ES; test: Inhibition of Escherichia coli GroEL/GroES using Escherichia coli GroEL expressed in Escherichia coli DH5alpha cells and Escherichia coli GroES expressed in Escherichia coli BL21(DE3) cells assessed as reduction in denatured pig heart MDH ATPase activity by malachite green dye based assay
Escherichia coli [6] = test: Antibacterial activity against Escherichia coli DH5alpha assessed as reduction in bacterial growth incubated for 6 to 8 hrs; assay type: functional, organism-based; settings: DH5[alpha]
Escherichia coli [7] = test: Antibacterial activity against acrB-deficient Escherichia coli MC4100 assessed as reduction in bacterial growth incubated for 6 to 8 hrs; assay type: functional, organism-based
Escherichia coli [8] = test: Antibacterial activity against Escherichia coli SM101 assessed as reduction in bacterial growth incubated for 12 hrs by UV-Vis spectrophotometric analysis; assay type: functional, organism-based; settings: SM101, 12 h
Bacillus subtilis = test: Antibacterial activity against Bacillus subtilis 168 assessed as reduction in bacterial growth incubated for 6 to 8 hrs; assay type: functional, organism-based; settings: subsp. subtilis str. 168
Enterococcus faecium = test: Antibacterial activity against multidrug resistant Enterococcus faecium NCTC 7171 (ATCC 19434) assessed as reduction in bacterial growth incubated for 6 to 8 hrs; assay type: functional, organism-based
Summary of the method: (§2)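 Broth proliferation assay. S. aureus and MRSA grown in ATCC Medium 18, other pathogens in Brain Heart Infusion. Stagnant incubation at 37°C under breathable seal. OD600 read at mid-log (6-8 h) and corrected with bacteria-free baseline plates. EC50 by variable-slope nonlinear fit, at least triplicate.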

Staphylococcus aureus [9] = test: Antibacterial activity against methicillin resistant Staphylococcus aureus subsp. aureus HPV107 (ATCC BAA-44) assessed as reduction in bacterial growth incubated for 6 to 8 hrs; assay type: functional, organism-based; summary of the method: as §2
HSP60/HSP10 [10] = target: T2, HSP60/HSP10 (Homo sapiens, UniProt P10809); test: Inhibition of human HSP60/HSP10 expressed in Escherichia coli Rosetta2(DE3) cells assessed as inhibition of denatured pig heart MDH refolding by measuring reduction in NADH production incubated for 60 mins by micro plate reader analysis
T2 sequence (P10809 whole entry): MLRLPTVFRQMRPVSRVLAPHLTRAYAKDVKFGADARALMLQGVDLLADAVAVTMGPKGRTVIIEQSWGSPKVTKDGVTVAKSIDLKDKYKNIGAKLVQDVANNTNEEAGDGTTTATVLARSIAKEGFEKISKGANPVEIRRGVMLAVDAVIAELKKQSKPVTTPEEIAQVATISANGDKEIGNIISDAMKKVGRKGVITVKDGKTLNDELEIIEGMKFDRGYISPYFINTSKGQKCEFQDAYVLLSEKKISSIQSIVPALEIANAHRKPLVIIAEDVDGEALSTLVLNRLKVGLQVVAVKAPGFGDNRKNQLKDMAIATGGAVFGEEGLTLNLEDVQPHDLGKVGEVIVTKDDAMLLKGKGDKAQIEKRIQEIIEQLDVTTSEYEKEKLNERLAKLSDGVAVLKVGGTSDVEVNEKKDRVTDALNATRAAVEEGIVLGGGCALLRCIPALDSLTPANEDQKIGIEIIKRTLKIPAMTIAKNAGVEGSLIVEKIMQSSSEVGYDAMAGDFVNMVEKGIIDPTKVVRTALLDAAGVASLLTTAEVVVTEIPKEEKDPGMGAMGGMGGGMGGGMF
T2 sequence (P61604 whole entry, further chain): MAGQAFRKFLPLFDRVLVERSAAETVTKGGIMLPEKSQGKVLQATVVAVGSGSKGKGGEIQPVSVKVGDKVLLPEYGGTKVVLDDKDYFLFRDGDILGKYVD
Summary of the method: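 Pig heart MDH was denatured in guanidine-HCl (dMDH) and complexed with HSP60, then HSP10, in Tris pH 7.4/KCl/MgCl2/DTT buffer. EDTA quench (100 mM final); refolded MDH activity was followed with mesoxalate/NADH at 340 nm.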

HSP60/HSP10 [11] = target: T2, HSP60/HSP10; test: Inhibition of human HSP60/HSP10 expressed in Escherichia coli Rosetta2(DE3) cells assessed as reduction in denatured pig heart MDH ATPase activity by malachite green dye based assay
[12] = Cytotoxicity against human THLE3 cells assessed as reduction in cell viability after 48 hrs by alamar blue assay; assay type: cell-based; settings: THLE3, 48 h
HEK293 = test: Cytotoxicity against HEK293 cells assessed as reduction in cell viability after 48 hrs by alamar blue assay; assay type: cell-based; settings: Homo sapiens, HEK293, 48 h
Staphylococcus aureus [13] = test: Antibacterial activity against Staphylococcus aureus subsp. aureus Seattle 1945 (ATCC 25923) assessed as inhibition of visual growth after 24 hrs; assay type: functional
Summary of the method: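 MIC assay in Tryptic Soy broth (ATCC Medium 18). An overnight culture was diluted 5-fold, grown 1 h at 37°C, then diluted to OD600 0.01 (~10⁷ CFU/ml). Compounds were added in DMSO at fixed final concentrations (e.g. vancomycin 1.2-2.2 µM).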

Staphylococcus aureus [14] = test: Bactericidal activity against Staphylococcus aureus subsp. aureus Seattle 1945 (ATCC 25923) at 4 times MIC up to 24 hrs by agar dilution method; assay type: functional, organism-based
Summary of the method: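 Time-kill in ATCC Medium 18. […] Viable counts were taken at 0, 1, 2, 4, 6 and 24 h by dilution and plating on Medium 18 agar. Values are averages of triplicates.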

[15] = Therapeutic index, ratio of EC50 for human THLE3 cells to EC50 for Staphylococcus aureus subsp. aureus Seattle 1945 (ATCC 25923); assay type: cell-based; settings: read-out: Ratio EC50
[16] = Therapeutic index, ratio of EC50 for HEK293 cells to EC50 for Staphylococcus aureus subsp. aureus Seattle 1945 (ATCC 25923); assay type: cell-based; settings: human, read-out: Ratio EC50
[17] = system: Klebsiella pneumoniae subsp. pneumoniae; test: Antibacterial activity against multidrug resistant Klebsiella pneumoniae subsp. pneumoniae NCTC 9633 (ATCC 13883) assessed as reduction in bacterial growth incubated for 6 to 8 hrs; assay type: functional, organism-based; summary of the method: as §2
Acinetobacter baumannii = test: Antibacterial activity against multidrug resistant Acinetobacter baumannii 2208 (ATCC 19606) assessed as reduction in bacterial growth incubated for 6 to 8 hrs; assay type: functional; summary of the method: as §2
Pseudomonas aeruginosa = test: Antibacterial activity against multidrug resistant Pseudomonas aeruginosa NCTC 10332 (ATCC 10145) assessed as reduction in bacterial growth incubated for 6 to 8 hrs; assay type: functional, organism-based; summary of the method: as §2
Enterobacter cloacae = test: Antibacterial activity against multidrug resistant Enterobacter cloacae subsp. cloacae CDC 442-68 (ATCC 13047) assessed as reduction in bacterial growth incubated for 6 to 8 hrs; assay type: functional, organism-based; summary of the method: as §2
Staphylococcus aureus [18] = test: Antibacterial activity against methicillin susceptible Staphylococcus aureus subsp. aureus Seattle 1945 (ATCC 25923) assessed as reduction in bacterial growth incubated for 6 to 8 hrs

| SMILES | IC50 (E. coli GroEL/ES [1]) | IC50 (E. coli GroEL/ES [2]) | IC50 (E. coli GroEL/ES [3]) | IC50 (E. coli GroEL/ES [4]) | EC50 (Escherichia coli [6]) | EC50 (Escherichia coli [7]) | EC50 (Escherichia coli [8]) | EC50 (Bacillus subtilis) | EC50 (Enterococcus faecium) | EC50 (Staphylococcus aureus [9]) | IC50 (HSP60/HSP10 [10]) | IC50 (HSP60/HSP10 [11]) | EC50 [12] | MIC (Staphylococcus aureus [13]) | Activity (Staphylococcus aureus [14]) | EC50 [17] | EC50 (Acinetobacter baumannii) | EC50 (Pseudomonas aeruginosa) | EC50 (Enterobacter cloacae) | EC50 (Staphylococcus aureus [18]) | further results |
| --- | --- | --- | --- | --- | --- | --- | --- | --- | --- | --- | --- | --- | --- | --- | --- | --- | --- | --- | --- | --- | --- |
| O=C(Nc1ccc(Sc2nc3ccccc3s2)c(Cl)c1)c1cc(Br)cc(Br)c1O | 1.4 µM | > 100 µM | 7.1 µM | 1.4 µM | > 100 µM | 2.3 µM | 0.33 µM | 0.1 µM | 0.15 µM | 0.13 µM | 5.5 µM | 3.6 µM | 12 µM | 0.6 µM (≈ 0.342 µg/mL) | Active | > 100 µM | 30 µM | > 100 µM | > 100 µM | 0.2 µM | IC50 (E. coli GroEL/ES [5]): > 250 µM; EC50 (HEK293): 78 µM; selectivity ratio [15]: 60; selectivity ratio [16]: 390 |
| Cn1c(=O)c(C(=O)Nc2ccncc2)c(O)c2ccccc21 | 6.8 µM | > 100 µM | > 62.5 µM | 5.7 µM | > 100 µM | 21 µM | 3.3 µM | 0.47 µM | > 100 µM | 1.3 µM | > 100 µM | > 250 µM | > 100 µM | 8 µM (≈ 2.36 µg/mL) | Active | > 100 µM | > 100 µM | > 100 µM | > 100 µM | 1.8 µM | EC50 (HEK293): > 100 µM; selectivity ratio [15]: > 55; selectivity ratio [16]: > 55 |
| CN[C@@H](CC(C)C)C(=O)N[C@H]1C(=O)N[C@@H](CC(N)=O)C(=O)N[C@H]2C(=O)N[C@H]3C(=O)N[C@H](C(=O)N[C@@H](C(=O)O)c4cc(O)cc(O)c4-c4cc3ccc4O)[C@H](O)c3ccc(c(Cl)c3)Oc3cc2cc(c3O[C@H]2O[C@@H](CO)[C@H](O)[C@@H](O)[C@@H]2O[C@@H]2C[C@@](C)(N)[C@@H](O)[C@@H](C)O2)Oc2ccc(cc2Cl)[C@H]1O | – | – | – | – | – | – | – | – | 0.3 µM | 0.17 µM | – | – | – | 1.6 µM (≈ 2.32 µg/mL) | Active | > 100 µM | 17 µM | 74 µM | > 100 µM | 0.2 µM | – |
